ChEMBL document CHEMBL4020710, “Discovery and evaluation of the hybrid of bromophenol and saccharide as potent and selective protein tyrosine phosphatase 1B inhibitors” (Eur J Med Chem, 2017)
Calls of active or inactive are those of the source. No cut-off for these calls is given here.

Assays:
[1] = biological target: T1, Tyrosine-protein phosphatase non-receptor type 1 (Homo sapiens, UniProt P18031); test: Inhibition of recombinant PTP1B (unknown origin) using p-NPP as substrate after 30 mins by UV-spectroscopic analysis
T1 sequence (P18031 whole entry): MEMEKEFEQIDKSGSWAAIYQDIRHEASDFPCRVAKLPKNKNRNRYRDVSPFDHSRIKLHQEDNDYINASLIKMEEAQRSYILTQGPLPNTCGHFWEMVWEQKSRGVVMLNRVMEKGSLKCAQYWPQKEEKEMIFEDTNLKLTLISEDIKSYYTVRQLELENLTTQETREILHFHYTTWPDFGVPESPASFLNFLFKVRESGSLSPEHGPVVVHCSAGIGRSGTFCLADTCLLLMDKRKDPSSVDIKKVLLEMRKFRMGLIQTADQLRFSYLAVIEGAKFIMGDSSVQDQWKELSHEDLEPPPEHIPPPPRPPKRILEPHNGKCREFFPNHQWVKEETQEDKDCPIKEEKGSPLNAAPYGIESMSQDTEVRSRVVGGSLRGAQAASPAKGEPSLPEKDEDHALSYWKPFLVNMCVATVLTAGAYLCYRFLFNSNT

[2] = biological target: T2, Tyrosine-protein phosphatase non-receptor type 1 (Homo sapiens) (UniProt P18031); test: Inhibition of recombinant PTP1B (unknown origin) at 10 uM using p-NPP as substrate after 30 mins by UV-spectroscopic analysis
T2 sequence (whole entry): T1 sequence (P18031 whole entry)

[3] = biological target: T2, Tyrosine-protein phosphatase non-receptor type 1 (Homo sapiens); test: Binding affinity to human PTP1B (1 to 321 residues) at 50 uM by SPR assay
[4] = biological target: T3, Tyrosine-protein phosphatase non-receptor type 11 (Homo sapiens, UniProt Q06124); test: Inhibition of SHP2 (unknown origin)
T3 sequence (Q06124 whole entry): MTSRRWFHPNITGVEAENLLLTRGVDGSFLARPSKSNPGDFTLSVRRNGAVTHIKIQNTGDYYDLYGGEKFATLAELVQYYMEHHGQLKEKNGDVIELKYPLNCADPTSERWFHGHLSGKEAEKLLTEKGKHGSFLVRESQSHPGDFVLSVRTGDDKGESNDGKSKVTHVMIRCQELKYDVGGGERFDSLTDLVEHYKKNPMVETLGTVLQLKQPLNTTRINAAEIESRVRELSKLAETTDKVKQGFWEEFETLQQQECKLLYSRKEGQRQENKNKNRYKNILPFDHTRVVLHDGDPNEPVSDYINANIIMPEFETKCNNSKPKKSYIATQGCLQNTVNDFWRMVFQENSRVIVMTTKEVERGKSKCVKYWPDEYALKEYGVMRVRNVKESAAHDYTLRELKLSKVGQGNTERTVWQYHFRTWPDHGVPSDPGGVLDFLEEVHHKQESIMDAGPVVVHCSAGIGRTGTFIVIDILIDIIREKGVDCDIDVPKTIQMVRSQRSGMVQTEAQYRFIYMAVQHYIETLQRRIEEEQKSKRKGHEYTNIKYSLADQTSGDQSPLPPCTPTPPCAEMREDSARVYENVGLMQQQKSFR

[5] = biological target: T4, Receptor-type tyrosine-protein phosphatase F (Homo sapiens, UniProt P10586); test: Inhibition of PTPLAR (unknown origin) at 20 ug/ml
Homo sapiens = species: Homo sapiens; test: Selectivity ratio of IC50 for TCPTP (unknown origin) to IC50 for recombinant PTP1B (unknown origin)
[6] = biological target: T5, Tyrosine-protein phosphatase non-receptor type 2 (Homo sapiens, UniProt P17706); test: Inhibition of TCPTP (unknown origin)
T5 sequence (P17706 whole entry): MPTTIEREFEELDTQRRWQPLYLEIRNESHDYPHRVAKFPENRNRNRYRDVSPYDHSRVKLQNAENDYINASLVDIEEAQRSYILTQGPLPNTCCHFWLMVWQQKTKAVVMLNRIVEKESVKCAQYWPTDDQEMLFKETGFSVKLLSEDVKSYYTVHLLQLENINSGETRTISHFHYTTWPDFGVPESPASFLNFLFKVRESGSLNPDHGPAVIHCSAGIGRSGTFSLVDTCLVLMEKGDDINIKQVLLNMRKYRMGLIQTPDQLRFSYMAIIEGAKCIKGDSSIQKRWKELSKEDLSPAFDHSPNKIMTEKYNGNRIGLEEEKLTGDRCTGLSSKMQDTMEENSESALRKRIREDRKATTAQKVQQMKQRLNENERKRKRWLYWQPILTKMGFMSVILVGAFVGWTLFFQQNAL

[7] = biological target: T4, Receptor-type tyrosine-protein phosphatase F; test: Inhibition of PTPLAR (unknown origin)
[8] = biological target: T6, Tyrosine-protein phosphatase non-receptor type 1 (Mus musculus) (UniProt P35821); test: Inhibition of PTP1B in mouse C2C12 cells assessed as increase in IRS1 phosphorylation at Y632 residues at 0.25 to 1 uM after 8 hrs by Western blot analysis; type: cell-based
T6 sequence (whole entry): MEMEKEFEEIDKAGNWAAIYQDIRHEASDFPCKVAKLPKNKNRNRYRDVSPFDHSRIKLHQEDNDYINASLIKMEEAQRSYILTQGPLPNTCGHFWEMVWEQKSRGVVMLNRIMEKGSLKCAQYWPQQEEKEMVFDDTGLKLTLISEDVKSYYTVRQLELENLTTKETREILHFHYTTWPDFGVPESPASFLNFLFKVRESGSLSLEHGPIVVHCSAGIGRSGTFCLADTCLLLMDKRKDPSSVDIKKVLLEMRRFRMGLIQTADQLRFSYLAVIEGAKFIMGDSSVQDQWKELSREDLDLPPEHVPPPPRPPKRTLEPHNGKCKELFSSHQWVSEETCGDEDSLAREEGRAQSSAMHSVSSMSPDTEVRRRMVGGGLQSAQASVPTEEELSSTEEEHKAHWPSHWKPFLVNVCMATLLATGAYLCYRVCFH

C2C12 [9] = test: Effect on total Akt in mouse C2C12 cells at 0.1 to 1 uM after 8 hrs by Western blot analysis; type: ADME, cell-based; conditions: c2c12, 8 h
C2C12 [10] = test: Effect on total IRbeta in mouse C2C12 cells at 0.1 to 1 uM after 8 hrs by Western blot analysis; type: ADME, cell-based; conditions: c2c12, 8 h
[11] = biological target: T2, Tyrosine-protein phosphatase non-receptor type 1 (Homo sapiens); test: Competitive inhibition of PTP1B (unknown origin) using p-NPP as substrate after 30 mins by Lineweaver-Burk plot analysis
C2C12 (Mus musculus) = test: Drug absorption in mouse C2C12 myotubes assessed per million cells at 10 uM after 8 hrs by HPLC analysis; conditions: c2c12, 8 h
[12] = biological target: T6, Tyrosine-protein phosphatase non-receptor type 1 (Mus musculus); test: Inhibition of PTP1B in mouse C2C12 cells assessed as increase in IRbeta phosphorylation at Y1146 residues in mouse C2C12 cells at 0.1 to 1 uM after 8 hrs by Western blot analysis; type: cell-based
[13] = Drug uptake in mouse C2C12 cells at 10 uM after 8 hrs by HPLC analysis; type: ADME, cell-based; conditions: c2c12, 8 h
Procedure, shortened: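 C2C12 myotubes were exposed to 10 μM for 8 h, with DMSO-treated cells as the control. The medium was then removed and the cells disrupted. An equal amount of internal standard was added, cell debris was removed by filtration, and intracellular compound was quantified by HPLC.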

[14] = biological target: T6, Tyrosine-protein phosphatase non-receptor type 1 (Mus musculus); test: Inhibition of PTP1B in mouse C2C12 cells assessed as increase in Akt phosphorylation at S473 residues in mouse C2C12 cells at 0.1 to 1 uM after 8 hrs by Western blot analysis; type: cell-based

T4 sequence (P10586 whole entry): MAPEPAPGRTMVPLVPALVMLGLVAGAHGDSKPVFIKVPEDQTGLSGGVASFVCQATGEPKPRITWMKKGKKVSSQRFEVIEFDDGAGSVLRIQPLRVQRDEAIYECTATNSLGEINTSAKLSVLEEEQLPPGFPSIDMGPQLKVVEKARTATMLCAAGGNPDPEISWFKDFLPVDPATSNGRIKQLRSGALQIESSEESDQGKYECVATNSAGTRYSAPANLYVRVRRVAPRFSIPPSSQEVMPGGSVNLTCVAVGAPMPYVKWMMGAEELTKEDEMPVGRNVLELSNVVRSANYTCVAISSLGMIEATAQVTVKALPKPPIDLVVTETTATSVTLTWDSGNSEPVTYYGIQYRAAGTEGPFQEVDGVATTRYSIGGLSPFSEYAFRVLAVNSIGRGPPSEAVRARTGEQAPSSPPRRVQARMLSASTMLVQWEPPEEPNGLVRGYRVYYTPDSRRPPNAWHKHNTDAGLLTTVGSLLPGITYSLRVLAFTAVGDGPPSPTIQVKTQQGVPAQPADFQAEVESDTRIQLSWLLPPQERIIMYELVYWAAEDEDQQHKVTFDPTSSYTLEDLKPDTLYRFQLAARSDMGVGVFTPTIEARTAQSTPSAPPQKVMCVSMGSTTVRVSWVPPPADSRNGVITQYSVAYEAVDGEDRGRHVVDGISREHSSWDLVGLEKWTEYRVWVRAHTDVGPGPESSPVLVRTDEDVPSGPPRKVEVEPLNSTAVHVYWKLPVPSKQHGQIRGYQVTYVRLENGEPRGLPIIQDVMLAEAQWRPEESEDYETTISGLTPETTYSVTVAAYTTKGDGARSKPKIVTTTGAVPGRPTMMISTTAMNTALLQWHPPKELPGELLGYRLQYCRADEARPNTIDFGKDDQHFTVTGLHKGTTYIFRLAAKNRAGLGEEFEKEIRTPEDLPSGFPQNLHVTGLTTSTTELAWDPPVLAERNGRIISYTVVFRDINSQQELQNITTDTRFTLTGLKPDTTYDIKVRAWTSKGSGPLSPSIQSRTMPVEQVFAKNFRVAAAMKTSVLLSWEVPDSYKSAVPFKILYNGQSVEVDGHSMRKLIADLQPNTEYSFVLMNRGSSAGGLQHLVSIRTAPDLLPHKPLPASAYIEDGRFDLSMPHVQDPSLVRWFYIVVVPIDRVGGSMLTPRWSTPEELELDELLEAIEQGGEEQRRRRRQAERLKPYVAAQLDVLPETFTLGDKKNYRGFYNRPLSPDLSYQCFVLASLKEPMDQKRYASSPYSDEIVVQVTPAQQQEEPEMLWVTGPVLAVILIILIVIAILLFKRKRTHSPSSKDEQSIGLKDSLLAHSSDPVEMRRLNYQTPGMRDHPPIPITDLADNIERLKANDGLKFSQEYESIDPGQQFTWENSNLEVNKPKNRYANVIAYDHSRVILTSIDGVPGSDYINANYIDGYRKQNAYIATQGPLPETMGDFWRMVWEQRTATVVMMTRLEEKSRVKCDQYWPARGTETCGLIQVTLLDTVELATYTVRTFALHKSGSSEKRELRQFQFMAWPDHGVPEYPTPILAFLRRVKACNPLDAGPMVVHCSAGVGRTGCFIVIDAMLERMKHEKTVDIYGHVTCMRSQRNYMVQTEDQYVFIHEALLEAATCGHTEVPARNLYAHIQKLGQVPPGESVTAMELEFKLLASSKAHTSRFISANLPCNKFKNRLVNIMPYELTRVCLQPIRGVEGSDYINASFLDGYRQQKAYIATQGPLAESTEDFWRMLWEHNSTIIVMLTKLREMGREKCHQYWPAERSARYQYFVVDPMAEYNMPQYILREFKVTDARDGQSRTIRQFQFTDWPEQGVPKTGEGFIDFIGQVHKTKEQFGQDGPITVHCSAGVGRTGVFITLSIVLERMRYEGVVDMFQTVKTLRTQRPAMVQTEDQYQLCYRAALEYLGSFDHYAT

IC50 [1] [µM] | inhibition [2] [%] | Compound | also measured
3.41 |  | COc1cc(C(=O)OC[C@H]2OC(OC(=O)c3cc(Br)c(OC)c(OC)c3)[C@H](OC(=O)c3cc(Br)c(OC)c(OC)c3)[C@@H]2OC(=O)c2cc(Br)c(OC)c(OC)c2)cc(Br)c1OC (stereo not given in full) | 
1.5 |  | COc1cc(C(=O)OC[C@H]2OC(OC(=O)c3cc(Br)c(O)c(OC)c3)[C@H](OC(=O)c3cc(Br)c(O)c(OC)c3)[C@@H]2OC(=O)c2cc(Br)c(O)c(OC)c2)cc(Br)c1O (stereo not given in full) | 
3 |  | O=C(OC1OC[C@@H](OC(=O)c2ccc(O)c(O)c2)[C@H](OC(=O)c2ccc(O)c(O)c2)[C@H]1OC(=O)c1ccc(O)c(O)c1)c1ccc(O)c(O)c1 (stereo not given in full) | 
1.11 |  | COc1cc(C(=O)OC2OC[C@@H](OC(=O)c3cc(Br)c(OC)c(OC)c3)[C@H](OC(=O)c3cc(Br)c(OC)c(OC)c3)[C@H]2OC(=O)c2cc(Br)c(OC)c(OC)c2)cc(Br)c1OC (single isomer, unassigned) | Activity [3]: inactive
12.3 |  | O=C(OCC(COC(=O)c1ccc(O)c(O)c1)OC(=O)c1ccc(O)c(O)c1)c1ccc(O)c(O)c1 | 
2.2 |  | O=C(OC[C@H]1OC(OC(=O)c2ccc(O)c(O)c2)[C@H](OC(=O)c2ccc(O)c(O)c2)[C@@H]1OC(=O)c1ccc(O)c(O)c1)c1ccc(O)c(O)c1 (stereo not given in full) | 
0.75 |  | COc1cc(C(=O)O[C@@H]2OC[C@@H](OC(=O)c3cc(Br)c(O)c(OC)c3)[C@H](OC(=O)c3cc(Br)c(O)c(OC)c3)[C@H]2OC(=O)c2cc(Br)c(O)c(OC)c2)cc(Br)c1O | 
> 20 |  | O=C(OCCOC(=O)c1ccc(O)c(O)c1)c1ccc(O)c(O)c1 | 
0.2 | 99 | O=C(O[C@@H]1OC[C@@H](OC(=O)c2cc(O)c(O)c(Br)c2)[C@H](OC(=O)c2cc(O)c(O)c(Br)c2)[C@H]1OC(=O)c1cc(O)c(O)c(Br)c1)c1cc(O)c(O)c(Br)c1 | 

More lines, now with the values behind:

Compound | IC50 [1] [µM] | inhibition [2] [%] | also measured
COc1cc(C(=O)OCCOC(=O)c2cc(Br)c(O)c(OC)c2)cc(Br)c1O | > 20 |  | 
CC(C)(C)[Si](C)(C)Oc1cc(C(=O)OC[C@H]2OC(OC(=O)c3cc(Br)c(O[Si](C)(C)C(C)(C)C)c(O[Si](C)(C)C(C)(C)C)c3)[C@H](OC(=O)c3cc(Br)c(O[Si](C)(C)C(C)(C)C)c(O[Si](C)(C)C(C)(C)C)c3)[C@@H]2OC(=O)c2cc(Br)c(O[Si](C)(C)C(C)(C)C)c(O[Si](C)(C)C(C)(C)C)c2)cc(Br)c1O[Si](C)(C)C(C)(C)C (stereo not given in full) |  | 43.6 | 
CC(C)(C)[Si](C)(C)Oc1cc(C(=O)O)cc(Br)c1O[Si](C)(C)C(C)(C)C |  | 24.2 | 
CC(C)(C)[Si](C)(C)Oc1cc(C(=O)OCCOC(=O)c2cc(Br)c(O[Si](C)(C)C(C)(C)C)c(O[Si](C)(C)C(C)(C)C)c2)cc(Br)c1O[Si](C)(C)C(C)(C)C |  | 32.8 | 
O=C(OCC(COC(=O)c1cc(O)c(O)c(Br)c1)OC(=O)c1cc(O)c(O)c(Br)c1)c1cc(O)c(O)c(Br)c1 | 0.24 | 95.5 | IC50 [4]: 4.53 µM; inhibition [5]: < 25%; Ratio IC50 (Homo sapiens): 8; IC50 [6]: 1.98 µM; IC50 [7]: Not Active
COc1cc(C(=O)OCC(COC(=O)c2cc(Br)c(O)c(OC)c2)OC(=O)c2cc(Br)c(O)c(OC)c2)cc(Br)c1O | 8.45 |  | 
O=C(OC[C@H]1OC(OC(=O)c2cc(O)c(O)c(Br)c2)[C@H](OC(=O)c2cc(O)c(O)c(Br)c2)[C@@H]1OC(=O)c1cc(O)c(O)c(Br)c1)c1cc(O)c(O)c(Br)c1 (stereo not given in full) | 0.19 | 96.4 | inhibition [8]: Active; IC50 [4]: 15.9 µM; Activity [3]: Active; Activity (C2C12 [9]): Non-Toxic; inhibition [5]: < 25%; Activity (C2C12 [10]): Non-Toxic; Ratio IC50 (Homo sapiens): 32; inhibition [11]: Active; Drug absorption (C2C12 (Mus musculus)): 74 pmol; inhibition [12]: Active; IC50 [6]: 5.94 µM; Drug uptake [13]: 36.9%; inhibition [14]: Active; IC50 [7]: Not Active
CC(C)(C)[Si](C)(C)Oc1cc(C(=O)OC2OC[C@@H](OC(=O)c3cc(Br)c(O[Si](C)(C)C(C)(C)C)c(O[Si](C)(C)C(C)(C)C)c3)[C@H](OC(=O)c3cc(Br)c(O[Si](C)(C)C(C)(C)C)c(O[Si](C)(C)C(C)(C)C)c3)[C@H]2OC(=O)c2cc(Br)c(O[Si](C)(C)C(C)(C)C)c(O[Si](C)(C)C(C)(C)C)c2)cc(Br)c1O[Si](C)(C)C(C)(C)C (stereo not given in full) |  | 41.9 | 
O=C(OCCOC(=O)c1cc(O)c(O)c(Br)c1)c1cc(O)c(O)c(Br)c1 |  | 25 | 
COc1cc(C(=O)OCC(COC(=O)c2cc(Br)c(OC)c(OC)c2)OC(=O)c2cc(Br)c(OC)c(OC)c2)cc(Br)c1OC | > 20 |  | Activity [3]: inactive
CC(C)(C)[Si](C)(C)Oc1cc(C(=O)OCC(COC(=O)c2cc(Br)c(O[Si](C)(C)C(C)(C)C)c(O[Si](C)(C)C(C)(C)C)c2)OC(=O)c2cc(Br)c(O[Si](C)(C)C(C)(C)C)c(O[Si](C)(C)C(C)(C)C)c2)cc(Br)c1O[Si](C)(C)C(C)(C)C |  | 12 | 
COc1cc(C(=O)OCCOC(=O)c2cc(Br)c(OC)c(OC)c2)cc(Br)c1OC | > 20 |  | 
